# Measurements published in ChEMBL document CHEMBL3600355, “The importance of the 6- and 7-positions of tetrahydroisoquinolines as selective antagonists for the orexin 1 receptor” (Bioorg Med Chem, 2015).
# Calls of active or inactive are those of the source. The calls are words filed in the database; no cut-off is given here.
# Legend:
# [1] = molecular target: T1, Orexin receptor type 2 (Homo sapiens) (UniProt O43614); assay: Antagonist activity at human OX2 receptor expressed in CHO-RD-HGA16 cells assessed as inhibition of orexin-A-induced calcium mobilization at 10 uM preincubated for 15 mins followed by orexin-A addition measured every 1.52 secs over 60 secs by calcium 5 dye-based fluorescence assay relative to control; format: functional, cell-based
# T1 sequence (whole entry): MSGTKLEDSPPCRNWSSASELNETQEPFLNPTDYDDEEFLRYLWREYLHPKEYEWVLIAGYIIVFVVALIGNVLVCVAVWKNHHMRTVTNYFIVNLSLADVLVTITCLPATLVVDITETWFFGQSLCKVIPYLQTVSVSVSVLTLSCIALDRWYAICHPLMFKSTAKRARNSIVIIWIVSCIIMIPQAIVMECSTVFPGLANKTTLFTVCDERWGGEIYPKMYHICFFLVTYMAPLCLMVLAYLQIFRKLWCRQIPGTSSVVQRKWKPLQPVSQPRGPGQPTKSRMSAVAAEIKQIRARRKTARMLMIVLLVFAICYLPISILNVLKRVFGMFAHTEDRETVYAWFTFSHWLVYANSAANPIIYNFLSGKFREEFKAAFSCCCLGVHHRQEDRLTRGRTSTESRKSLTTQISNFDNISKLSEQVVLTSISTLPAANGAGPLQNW
# How it was run: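 OX2 stable CHO-RD-HGA16 cells, Calcium 5 dye-loaded, were pre-incubated 15 min at 37°C with compound at 10 μM before orexin A addition. Calcium fluorescence was read every 1.52 s for 60 s and percent inhibition of the orexin A response recorded.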
# [2] = molecular target: T2, Orexin/Hypocretin receptor type 1 (Homo sapiens) (UniProt O43613); assay: Agonist activity at human OX1 receptor expressed in CHO-RD-HGA16 cells assessed as induction of calcium mobilization at 10 uM measured every 1.52 secs over 60 secs by calcium 5 dye-based fluorescence assay; format: functional, cell-based
# T2 sequence (whole entry): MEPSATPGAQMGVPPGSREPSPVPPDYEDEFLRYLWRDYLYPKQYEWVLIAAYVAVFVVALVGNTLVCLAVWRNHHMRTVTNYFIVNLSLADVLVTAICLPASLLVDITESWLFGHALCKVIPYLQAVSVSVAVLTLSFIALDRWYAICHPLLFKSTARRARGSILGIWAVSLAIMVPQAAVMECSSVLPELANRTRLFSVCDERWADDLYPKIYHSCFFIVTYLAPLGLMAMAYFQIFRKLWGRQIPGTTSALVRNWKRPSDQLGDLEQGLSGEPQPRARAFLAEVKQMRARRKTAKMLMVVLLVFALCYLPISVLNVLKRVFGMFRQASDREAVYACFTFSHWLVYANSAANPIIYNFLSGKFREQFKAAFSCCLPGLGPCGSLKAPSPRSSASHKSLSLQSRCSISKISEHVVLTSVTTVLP
# How it was run: (§1)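 Stable CHO-RD-HGA16 lines overexpressing human OX1 or OX2, plated overnight at 25,000 cells/well, 37°C, 5% CO2. Loaded 45 min with Calcium 5 dye in HBSS/20 mM HEPES/2.5 mM probenecid, pH 7.4. Compound tested alone at 10 μM; fluorescence (ex 485/em 525 nm) read every 1.52 s for 60 s.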
# [3] = molecular target: T1, Orexin receptor type 2 (Homo sapiens); assay: Agonist activity at human OX2 receptor expressed in CHO-RD-HGA16 cells assessed as induction of calcium mobilization at 10 uM measured every 1.52 secs over 60 secs by calcium 5 dye-based fluorescence assay; format: functional, cell-based; how it was run: as §1
# Homo sapiens [4] = organism: Homo sapiens; assay: Selectivity ratio of Ke(app) for human OX2 receptor to Ke(app) for human OX1 receptor
# Homo sapiens [5] = organism: Homo sapiens; assay: Selectivity for human OX1 receptor over human OX2 receptor
# [6] = molecular target: T2, Orexin/Hypocretin receptor type 1 (Homo sapiens); assay: Competitive antagonist activity at human OX1 receptor expressed in CHO-RD-HGA16 cells assessed as inhibition of orexin-A-induced calcium mobilization compound treated simultaneous with orexin-A by fluorescence assay; format: functional, cell-based
# How it was run: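 Antagonist and orexin A were added simultaneously to Calcium 5-loaded human OX1 CHO-RD-HGA16 cells, with calcium mobilization curve-shift measured. Data are composites of at least three experiments in duplicate.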
# [7] = molecular target: T2, Orexin/Hypocretin receptor type 1 (Homo sapiens); assay: Insurmountable antagonist activity at human OX1 receptor expressed in CHO-RD-HGA16 cells assessed as inhibition of orexin-A-induced calcium mobilization preincubated for 15 mins followed by orexin-A addition measured every 1.52 secs over 60 secs by calcium 5 dye-based fluorescence assay; format: functional, cell-based
# How it was run: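 Human OX1 or OX2 stable CHO-RD-HGA16 cells were dye-loaded with Calcium 5, then given a single compound concentration for 15 min at 37°C. Orexin A serial dilutions were added at 19 s and fluorescence read every 1.52 s over 60 s. Orexin A EC50 curves were run with and without compound and fitted to a three-parameter logistic. Apparent Ke was taken from the right-shift; three independent experiments in duplicate, N=2 where Ke >10 μM.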
# [8] = molecular target: T2, Orexin/Hypocretin receptor type 1 (Homo sapiens); assay: Competitive antagonist activity at human OX1 receptor expressed in CHO-RD-HGA16 cells assessed as inhibition of orexin-A-induced calcium mobilization preincubated for 45 mins followed by orexin-A addition measured every 1.52 secs over 60 secs by calcium 5 dye-based fluorescence assay; format: functional, cell-based
# How it was run: (§2)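 Curve-shift assay in human OX1 CHO-RD-HGA16 cells, with antagonist–receptor pre-incubation lengthened to 45 min or 1 hr before orexin A addition. Calcium 5 fluorescence was monitored, and each point is a composite of at least three experiments in duplicate.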
# [9] = molecular target: T2, Orexin/Hypocretin receptor type 1 (Homo sapiens); assay: Competitive antagonist activity at human OX1 receptor expressed in CHO-RD-HGA16 cells assessed as inhibition of orexin-A-induced calcium mobilization preincubated for 1 hr followed by orexin-A addition measured every 1.52 secs over 60 secs by calcium 5 dye-based fluorescence assay; format: functional, cell-based; how it was run: as §2
SMILES,inhibition [1] [%],also measured
CCCCCCN(C)c1ccc2c(c1)CCN(CC(=O)NCc1ccccc1)C2Cc1ccc(OC)c(OC)c1 (stereo not drawn),< 50,
CCCCCNc1ccc2c(c1)CCN(CC(=O)NCc1ccccc1)C2Cc1ccc(OC)c(OC)c1 (stereo not drawn),< 50,
CCOC(=O)C(C)Nc1ccc2c(c1)CCN(CC(=O)NCc1ccccc1)C2Cc1ccc(OC)c(OC)c1 (stereo not drawn),< 50,
CCCCCN(C)c1ccc2c(c1)CCN(CC(=O)NCc1ccccc1)C2Cc1ccc(OC)c(OC)c1 (stereo not drawn),< 50,
CCCOc1ccc2c(c1)C(Cc1ccc(OC)c(OC)c1)N(CC(=O)NCc1ccccc1)CC2 (stereo not drawn),,Activity [2]: inactive; Activity [3]: inactive; Ratio Ke (Homo sapiens [4]): 108
COc1ccc(CC2c3ccc(NS(C)(=O)=O)cc3CCN2CC(=O)NCc2ccccc2)cc1OC (stereo not drawn),< 50,
COc1ccc(CC2c3ccc(NC(=O)Nc4ccccc4)cc3CCN2CC(=O)NCc2ccccc2)cc1OC (stereo not drawn),< 50,
CCCNc1ccc2c(c1)CCN(CC(=O)NCc1ccccc1)C2Cc1ccc(OC)c(OC)c1 (stereo not drawn),< 50,
COc1ccc(CC2c3ccc(NCC(=O)N(C)C)cc3CCN2CC(=O)NCc2ccccc2)cc1OC (stereo not drawn),< 50,
CCCCCCNC(=O)Nc1ccc2c(c1)CCN(CC(=O)NCc1ccccc1)C2Cc1ccc(OC)c(OC)c1 (stereo not drawn),< 50,
CCOc1ccc2c(c1)C(Cc1ccc(OC)c(OC)c1)N(CC(=O)NCc1ccccc1)CC2 (stereo not drawn),< 50,Ratio Ke (Homo sapiens [5]): 268; Activity [2]: inactive; Activity [3]: inactive
CCOC(=O)CCNc1ccc2c(c1)CCN(CC(=O)NCc1ccccc1)C2Cc1ccc(OC)c(OC)c1 (stereo not drawn),< 50,Activity [2]: inactive; Activity [3]: inactive
COc1ccc(CC2c3ccc(NCCCC(=O)OC(C)(C)C)cc3CCN2CC(=O)NCc2ccccc2)cc1OC (stereo not drawn),< 50,inhibition [6]: Active; inhibition [7]: Active; inhibition [8]: Active; Ke(app) [9]: 1010 nM
CCCCCCNc1ccc2c(c1)CCN(CC(=O)NCc1ccccc1)C2Cc1ccc(OC)c(OC)c1 (stereo not drawn),< 50,
COc1ccc(CC2c3ccc(N4CCCC4)cc3CCN2CC(=O)NCc2ccccc2)cc1OC (stereo not drawn),< 50,
CCCN(C)c1ccc2c(c1)CCN(CC(=O)NCc1ccccc1)C2Cc1ccc(OC)c(OC)c1 (stereo not drawn),< 50,Activity [2]: inactive; Activity [3]: inactive
COc1ccc(CC2c3ccc(OCC(F)(F)F)cc3CCN2CC(=O)NCc2ccccc2)cc1OC (stereo not drawn),< 50,
COc1ccc(CC2c3ccc(NCCCCOc4ccccc4)cc3CCN2CC(=O)NCc2ccccc2)cc1OC (stereo not drawn),< 50,
CCCCOc1ccc2c(c1)C(Cc1ccc(OC)c(OC)c1)N(CC(=O)NCc1ccccc1)CC2 (stereo not drawn),< 50,Activity [2]: inactive; Activity [3]: inactive
COc1ccc(CC2c3ccc(NCCCc4ccccc4)cc3CCN2CC(=O)NCc2ccccc2)cc1OC (stereo not drawn),< 50,
COc1ccc(CC2c3ccc(N(C)CC4CC4)cc3CCN2CC(=O)NCc2ccccc2)cc1OC (stereo not drawn),< 50,
COc1ccc(CC2c3ccc(N4CCCCC4)cc3CCN2CC(=O)NCc2ccccc2)cc1OC (stereo not drawn),< 50,
COc1ccc(CC2c3ccc(NCCN4CCCCC4)cc3CCN2CC(=O)NCc2ccccc2)cc1OC (stereo not drawn),< 50,

SMILES,inhibition [1] [%],also measured
COc1ccc(CC2c3ccc(OS(=O)(=O)c4ccccc4)cc3CCN2CC(=O)NCc2ccccc2)cc1OC (stereo not drawn),< 50,
COc1ccc(CC2c3ccc(NC(C)C)cc3CCN2CC(=O)NCc2ccccc2)cc1OC (stereo not drawn),< 50,
COc1ccc(CC2c3ccc(NCC4CC4)cc3CCN2CC(=O)NCc2ccccc2)cc1OC (stereo not drawn),< 50,
COc1ccc(CC2c3ccc(NCc4cccnc4)cc3CCN2CC(=O)NCc2ccccc2)cc1OC (stereo not drawn),< 50,
COc1ccc(CC2c3ccc(NCc4ccncc4)cc3CCN2CC(=O)NCc2ccccc2)cc1OC (stereo not drawn),< 50,
CCOC(=O)CCCCCCOc1ccc2c(c1)CCN(CC(=O)NCc1ccccc1)C2Cc1ccc(OC)c(OC)c1 (stereo not drawn),< 50,
CCOC(=O)CNc1ccc2c(c1)CCN(CC(=O)NCc1ccccc1)C2Cc1ccc(OC)c(OC)c1 (stereo not drawn),< 50,Activity [2]: inactive; Activity [3]: inactive
COc1ccc(CC2c3ccc(OCc4ccccc4)cc3CCN2CC(=O)NCc2ccccc2)cc1OC (stereo not drawn),< 50,
COc1ccc(CC2c3ccc(NC(C)=O)cc3CCN2CC(=O)NCc2ccccc2)cc1OC (stereo not drawn),< 50,
COc1ccc(CCNc2ccc3c(c2)CCN(CC(=O)NCc2ccccc2)C3Cc2ccc(OC)c(OC)c2)cc1OC (stereo not drawn),< 50,inhibition [6]: Active; inhibition [7]: Active; Ke(app) [8]: 2180 nM; inhibition [9]: Active
COc1ccc(CC2c3ccc(NC(=O)c4ccccc4)cc3CCN2CC(=O)NCc2ccccc2)cc1OC (stereo not drawn),< 50,
COC(=O)CCCCNc1ccc2c(c1)CCN(CC(=O)NCc1ccccc1)C2Cc1ccc(OC)c(OC)c1 (stereo not drawn),< 50,
CCOC(=O)CCCCCCNc1ccc2c(c1)CCN(CC(=O)NCc1ccccc1)C2Cc1ccc(OC)c(OC)c1 (stereo not drawn),< 50,
CCOC(=O)CCCNc1ccc2c(c1)CCN(CC(=O)NCc1ccccc1)C2Cc1ccc(OC)c(OC)c1 (stereo not drawn),,Activity [2]: inactive; Activity [3]: inactive
CCCN(CCC)c1ccc2c(c1)CCN(CC(=O)NCc1ccccc1)C2Cc1ccc(OC)c(OC)c1 (stereo not drawn),< 50,
COc1ccc(CC2c3ccc(NCc4ccccc4)cc3CCN2CC(=O)NCc2ccccc2)cc1OC (stereo not drawn),< 50,
COc1ccc(CC2c3ccc(N(C)Cc4ccccc4)cc3CCN2CC(=O)NCc2ccccc2)cc1OC (stereo not drawn),< 50,
COc1ccc2c(c1)C(Cc1ccc(OC)c(OC)c1)N(CC(=O)NCc1ccccc1)CC2 (stereo not drawn),,Activity [2]: inactive; Activity [3]: inactive
CCOC(=O)CCCOc1ccc2c(c1)CCN(CC(=O)NCc1ccccc1)C2Cc1ccc(OC)c(OC)c1 (stereo not drawn),< 50,inhibition [6]: Active; inhibition [7]: Active; inhibition [8]: Active; Ke(app) [9]: 1000 nM; Activity [2]: inactive; Activity [3]: inactive
COc1ccc(CC2c3ccc(OC(C)C)cc3CCN2CC(=O)NCc2ccccc2)cc1OC (stereo not drawn),< 50,
CCCOc1ccc2c(c1)CCN(CC(=O)NCc1ccccc1)C2Cc1ccc(OC)c(OC)c1 (stereo not drawn),< 50,
COc1ccc(CC2c3ccc(N(C)C)cc3CCN2CC(=O)NCc2ccccc2)cc1OC (stereo not drawn),< 50,
COc1ccc(CC2c3cc(OC(C)C)ccc3CCN2CC(=O)NCc2ccccc2)cc1OC (stereo not drawn),< 50,Ratio Ke (Homo sapiens [5]): 201; Activity [2]: inactive; Activity [3]: inactive
